Bioassay records as filed in PubChem BioAssay.
The list is not random: actives were taken first. Their share in the collection is about 2.7%.
SIAE primary: human SIAE inhibition, primary screen; SIAE FP-Rh probe binding, fluorescence polarization; inhibition, % at 9.66 µM; Q9HAT2; AID 1053197; 370,000 compounds, 0.69% hits;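 active = inhibition above a cutoff: mean of compounds within the control limits plus 3 SD of those, cut at about 17% in these data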;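 note: 0% = plate median of compound wells and 100% = probe without SIAE protein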
PRMT1 inh: blocks human protein arginine methyltransferase 1. Q99873. 370,000 compounds, 1.3% hits. recombinant PRMT1, activity-based probe fluorescence polarization. inhibition, % at 2.79 µM;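 active = inhibition above about 21% made by adding two undisclosed values, limit read from the data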
HTRA1 inhibitor: blocks human HTRA1 serine peptidase; inhibition, % at 5.96 µM; AID 504803; Q92743; recombinant HTRA1, FP-rhodamine activity-based probe, fluorescence polarization; 340,000 compounds, 0.5% hits; in the data active = inhibition above about 36%;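 note: 0% = enzyme with DMSO and 100% = wells lacking enzyme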
mABHD4 FP: inhibitors of mouse ABHD4. purified mABHD4, FP-Rh probe fluorescence polarization. inhibition, % at 8.92 µM. 370,000 compounds, 0.54% hits. AID 720543;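 active = inhibition exceeding the mean over every tested compound plus 3 SD, cut at about 30% in these data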;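 note: 0% = plate median of compound wells and 100% = S159A mutant with DMSO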
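Material: mouse ABHD4 enzyme, wild type; Benchmarks: S159A mutant high control, sample median low control; Buffer or medium: HEPES pH 7.0, NaCl, Pluronic buffer; Signal: fluorescence polarization; Read-out: percent inhibition of probe binding, normalized to plate controls; Timing: pre-incubation 45 min, probe exposure 60 min, at 25 °C; Dosing: 8.92 µM, single dose.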
TCR CD3 inh: inhibitors of human TCR-CD3 interaction. TAMRA-labeled TCR probe fluorescence, biochemical. inhibition, % at 9.4 µM. 360,000 compounds, 0.37% hits. AID 651800; in the data active = inhibition above about 19%;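 note: recombinant mutant TCR 2C K166C tagged with TAMRA read by polarization; 0% = receptor in buffer alone and 100% = receptor with positive control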
SIAE inh conf: human SIAE inhibition, confirmation. shares compounds with SIAE primary. SIAE FP-Rh activity-based probe, fluorescence polarization. inhibition, % at 9.66 µM. 2,300 compounds, 13% hits. AID 1117263;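 active = mean inhibition of the replicates above the hit cutoff set in the primary screen, cut at about 17% in these data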;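 note: 0% = SIAE with DMSO and probe and 100% = probe without SIAE; inhibitors lower polarization as more probe stays unbound to SIAE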
Starred values were filed as active, the others as inactive; . = not tested or not shown.

SMILES	SIAE primary	PRMT1 inh	HTRA1 inhibitor	mABHD4 FP	TCR CD3 inh	SIAE inh conf
COc1cc(C(=S)N2CCOCC2)cc(OC)c1OC(=O)Cc1ccccc1	19*	0	-7	-3	7	5
CCOP(=O)(OCC)C(NC(=O)c1ccccc1C)C(Cl)(Cl)Cl (stereo not given)	19*	-2	6	-4	-1	2
CC1(O)CCC2C3CCC4=CC(=O)CCC4=C3C=CC21C (stereo not given)	19*	-2	-4	-3	5	0
O=P(O)(O)C12CC3CC(CC(C3)C1)C2	-6	-3	-4	-10	1	.
OCCNc1c2c(nc3ccccc13)CCCC2	6	0	1	2	-2	.
CC(=O)N1CCC(N2CCCC(C(=O)c3cccc(Cl)c3)C2)CC1 (stereo not given)	0	2	-4	-3	-3	.
Cc1c(CCN)ccc2c1[nH]c1ccccc12	9	-2	7	-2	-3	.
Cc1cc(OCC(=O)N2CCC(C(N)=O)CC2)c2c3c(c(=O)oc2c1)CCCC3	18*	-1	-2	-1	-2	6
O=C(COC(=O)c1cc(Br)cc(Br)c1O)NC12CC3CC(CC(C3)C1)C2	-6	4	.	-3	2	.
